Converted amounts (≈) assume the structure as drawn. Residues, ends and D or L forms follow the SMILES beside them. *: point of attachment. X1 = Cc1cc2nc(-c3ccc(O)c(C(=O)*)c3)[nH]c2cc1C
system: Bacillus subtilis; assay: Antibacterial activity against Bacillus subtilis NCIM 2063 after 18 hrs by disc diffusion method; assay type: functional; settings: not given
Method in brief: (§1)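 Modified Kirby-Bauer disc diffusion. Plates inoculated with spore suspension (about 6 × 10⁴ spores mL^-1). Sterile 6 mm paper discs carried test samples at 10 mg mL^-1; ciprofloxacin disc as reference, DMF disc as negative control. Plates held 18 h at 37 °C. Inhibition zone diameters (mm) averaged over triplicate sets.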

Row | Structure (SMILES) | inhibition zone (IZ)
1 | COC(=O)[C@H](Cc1cnc[nH]1)NC(=O)CNC(=O)[C@H](Cc1c[nH]c2ccccc12)NC(=O)CNC(=O)c1cc(-c2nc3cc(C)c(C)cc3[nH]2)ccc1O (X1-GWGH-OMe) | 12 mm

system: Staphylococcus aureus; assay: Antibacterial activity against Staphylococcus aureus NCIM 2079 after 18 hrs by disc diffusion method; assay type: functional; settings: not given; method in brief: as §1

Row | Structure (SMILES) | inhibition zone (IZ)
2 | COC(=O)[C@H](Cc1cnc[nH]1)NC(=O)CNC(=O)[C@H](Cc1c[nH]c2ccccc12)NC(=O)CNC(=O)c1cc(-c2nc3cc(C)c(C)cc3[nH]2)ccc1O (X1-GWGH-OMe) | 9 mm

system: Pseudomonas aeruginosa; assay: Antibacterial activity against Pseudomonas aeruginosa NCIM 2034 after 18 hrs by disc diffusion method; assay type: functional; settings: not given; method in brief: as §1

Row | Structure (SMILES) | inhibition zone (IZ)
3 | COC(=O)[C@H](Cc1cnc[nH]1)NC(=O)CNC(=O)[C@H](Cc1c[nH]c2ccccc12)NC(=O)CNC(=O)c1cc(-c2nc3cc(C)c(C)cc3[nH]2)ccc1O (X1-GWGH-OMe) | 23 mm

system: Escherichia coli; assay: Antibacterial activity against Escherichia coli NCIM 2065 after 18 hrs by disc diffusion method; assay type: functional; settings: not given; method in brief: as §1

Row | Structure (SMILES) | inhibition zone (IZ)
4 | COC(=O)[C@H](Cc1cnc[nH]1)NC(=O)CNC(=O)[C@H](Cc1c[nH]c2ccccc12)NC(=O)CNC(=O)c1cc(-c2nc3cc(C)c(C)cc3[nH]2)ccc1O (X1-GWGH-OMe) | 17 mm

system: Candida albicans; assay: Antifungal activity against Candida albicans MUCC 29 after 48 hrs by disc diffusion method; assay type: functional; settings: not given
Method in brief: (§2)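 Agar well diffusion on plates inoculated with spore suspension in normal saline from cultures on Sabouraud's broth. Wells punched and loaded with test samples or griseofulvin at 10 mg mL^-1, with DMSO as negative control. Incubated 48 h at 37 °C.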

Row | Structure (SMILES) | inhibition zone (IZ)
5 | COC(=O)[C@H](Cc1cnc[nH]1)NC(=O)CNC(=O)[C@H](Cc1c[nH]c2ccccc12)NC(=O)CNC(=O)c1cc(-c2nc3cc(C)c(C)cc3[nH]2)ccc1O (X1-GWGH-OMe) | 17 mm

system: Microsporum audouinii; assay: Antifungal activity against Microsporum audouinii MUCC 545 after 48 hrs by disc diffusion method; assay type: functional; settings: not given; method in brief: as §2

Row | Structure (SMILES) | inhibition zone (IZ)
6 | COC(=O)[C@H](Cc1cnc[nH]1)NC(=O)CNC(=O)[C@H](Cc1c[nH]c2ccccc12)NC(=O)CNC(=O)c1cc(-c2nc3cc(C)c(C)cc3[nH]2)ccc1O (X1-GWGH-OMe) | 10 mm

system: Trichophyton benhamiae; assay: Antifungal activity against Trichophyton mentagrophytes MUCC 665 after 48 hrs by disc diffusion method; assay type: functional, Arthroderma benhamiae; settings: not given; method in brief: as §2

Row | Structure (SMILES) | inhibition zone (IZ)
7 | COC(=O)[C@H](Cc1cnc[nH]1)NC(=O)CNC(=O)[C@H](Cc1c[nH]c2ccccc12)NC(=O)CNC(=O)c1cc(-c2nc3cc(C)c(C)cc3[nH]2)ccc1O (X1-GWGH-OMe) | 15 mm

system: Aspergillus niger; assay: Antifungal activity against Aspergillus niger MUCC 177 after 48 hrs by disc diffusion method; assay type: functional; settings: not given; method in brief: as §2

Row | Structure (SMILES) | inhibition zone (IZ)
8 | COC(=O)[C@H](Cc1cnc[nH]1)NC(=O)CNC(=O)[C@H](Cc1c[nH]c2ccccc12)NC(=O)CNC(=O)c1cc(-c2nc3cc(C)c(C)cc3[nH]2)ccc1O (X1-GWGH-OMe) | 15 mm

system: Bacillus subtilis; assay: Antibacterial activity against Bacillus subtilis NCIM 2063 after 18 hrs by tube dilution method; assay type: functional; settings: NCIM 2063, 18 h
Method in brief: (§3)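 Tube dilution MIC. Stock diluted in sterile broth to seven concentrations from 200 to 3.1 […]. Each tube inoculated with one loopful of test bacterium and incubated 18 h at 37 °C. MIC read from presence or absence of growth.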

Row | Structure (SMILES) | MIC
9 | COC(=O)[C@H](Cc1cnc[nH]1)NC(=O)CNC(=O)[C@H](Cc1c[nH]c2ccccc12)NC(=O)CNC(=O)c1cc(-c2nc3cc(C)c(C)cc3[nH]2)ccc1O (X1-GWGH-OMe) | 6 µg/mL (≈ 8.18 µM)

system: Staphylococcus aureus; assay: Antibacterial activity against Staphylococcus aureus NCIM 2079 after 18 hrs by tube dilution method; assay type: functional; settings: NCIM 2079, 18 h; method in brief: as §3

Row | Structure (SMILES) | MIC
10 | COC(=O)[C@H](Cc1cnc[nH]1)NC(=O)CNC(=O)[C@H](Cc1c[nH]c2ccccc12)NC(=O)CNC(=O)c1cc(-c2nc3cc(C)c(C)cc3[nH]2)ccc1O (X1-GWGH-OMe) | 12.5 µg/mL (≈ 17 µM)

system: Pseudomonas aeruginosa; assay: Antibacterial activity against Pseudomonas aeruginosa NCIM 2034 after 18 hrs by tube dilution method; assay type: functional; settings: NCIM 2034, 18 h; method in brief: as §3

Row | Structure (SMILES) | MIC
11 | COC(=O)[C@H](Cc1cnc[nH]1)NC(=O)CNC(=O)[C@H](Cc1c[nH]c2ccccc12)NC(=O)CNC(=O)c1cc(-c2nc3cc(C)c(C)cc3[nH]2)ccc1O (X1-GWGH-OMe) | 6 µg/mL (≈ 8.18 µM)

system: Escherichia coli; assay: Antibacterial activity against Escherichia coli NCIM 2065 after 18 hrs by tube dilution method; assay type: functional; settings: NCIM 2065, 18 h

Row | Structure (SMILES) | MIC
12 | COC(=O)[C@H](Cc1cnc[nH]1)NC(=O)CNC(=O)[C@H](Cc1c[nH]c2ccccc12)NC(=O)CNC(=O)c1cc(-c2nc3cc(C)c(C)cc3[nH]2)ccc1O (X1-GWGH-OMe) | 12.5 µg/mL (≈ 17 µM)

system: Candida albicans; assay: Antifungal activity against Candida albicans MUCC 29 after 48 hrs by tube dilution method; assay type: functional; settings: not given
Method in brief: (§4)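 Tube dilution MIC as for bacteria (seven concentrations, 200–3.1 […]), with DMSO in place of DMF. Tubes inoculated with fungal culture and incubated 48 h at 37 °C. MIC read from presence or absence of growth.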

Row | Structure (SMILES) | MIC
13 | COC(=O)[C@H](Cc1cnc[nH]1)NC(=O)CNC(=O)[C@H](Cc1c[nH]c2ccccc12)NC(=O)CNC(=O)c1cc(-c2nc3cc(C)c(C)cc3[nH]2)ccc1O (X1-GWGH-OMe) | 6 µg/mL (≈ 8.18 µM)

system: Microsporum audouinii; assay: Antifungal activity against Microsporum audouinii MUCC 545 after 48 hrs by tube dilution method; assay type: functional; settings: not given; method in brief: as §4

Row | Structure (SMILES) | MIC
14 | COC(=O)[C@H](Cc1cnc[nH]1)NC(=O)CNC(=O)[C@H](Cc1c[nH]c2ccccc12)NC(=O)CNC(=O)c1cc(-c2nc3cc(C)c(C)cc3[nH]2)ccc1O (X1-GWGH-OMe) | 6 µg/mL (≈ 8.18 µM)

system: Trichophyton benhamiae; assay: Antifungal activity against Trichophyton mentagrophytes MUCC 665 after 48 hrs by tube dilution method; assay type: functional, Arthroderma benhamiae; settings: not given; method in brief: as §4

Row | Structure (SMILES) | MIC
15 | COC(=O)[C@H](Cc1cnc[nH]1)NC(=O)CNC(=O)[C@H](Cc1c[nH]c2ccccc12)NC(=O)CNC(=O)c1cc(-c2nc3cc(C)c(C)cc3[nH]2)ccc1O (X1-GWGH-OMe) | 6 µg/mL (≈ 8.18 µM)

system: Eudrilus; assay: Anthelmintic activity against Eudrilus sp. assessed as mean paralyzing time; assay type: functional; settings: not given
Method in brief: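 Earthworms exposed to test suspensions at 2 mg mL^-1 (0.2% w/v), made by triturating compound with Tween 80 (0.5%) and distilled water, then mechanically stirred 30 min. Mebendazole suspension prepared alike as reference. Paralysis and death times recorded; death confirmed by no movement in 50 °C water. Means from triplicate sets.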

Row | Structure (SMILES) | Time
16 | COC(=O)[C@H](Cc1cnc[nH]1)NC(=O)CNC(=O)[C@H](Cc1c[nH]c2ccccc12)NC(=O)CNC(=O)c1cc(-c2nc3cc(C)c(C)cc3[nH]2)ccc1O (X1-GWGH-OMe) | 11.06 min

Reference: ChEMBL document CHEMBL1146375, “Synthetic studies on novel benzimidazolopeptides with antimicrobial, cytotoxic and anthelmintic potential” (2007)
